Measurements taken from PubChem BioAssay.
The source made the active and inactive calls.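 How the source made its calls, unless noted: active means viability at or below 10% of carrier control in both of two separate runs; inconclusive means viability at or below 10% in only one of the two runs; inactive means the rest.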

Legend:
[1] = Her2 expression decrease, cell viability multiplex – SKBR3 breast tumor cells, AlphaScreen, ATP viability, primary screen (AID 461;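 active means Her2 level under about 52% in both replicate screens, with viability over 70% of control, limit read from the data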;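 on Her2 level: lower value means less Her2 protein in the cells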;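 on viability: percent of carrier control wells set as 100% viability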); settings: SKBR3 Her2 protein level, 18-24 h, measured here: SKBR3 viability, ATP luminescence, at 10 µM
[2] = biological target: Receptor tyrosine-protein kinase erbB-2 (Homo sapiens) (UniProt P04626); test: as above; settings: 18-24 h, at 10 µM, stronger effect = lower value
Chain of Receptor tyrosine-protein kinase erbB-2 (Homo sapiens) (P04626 whole entry, looked up): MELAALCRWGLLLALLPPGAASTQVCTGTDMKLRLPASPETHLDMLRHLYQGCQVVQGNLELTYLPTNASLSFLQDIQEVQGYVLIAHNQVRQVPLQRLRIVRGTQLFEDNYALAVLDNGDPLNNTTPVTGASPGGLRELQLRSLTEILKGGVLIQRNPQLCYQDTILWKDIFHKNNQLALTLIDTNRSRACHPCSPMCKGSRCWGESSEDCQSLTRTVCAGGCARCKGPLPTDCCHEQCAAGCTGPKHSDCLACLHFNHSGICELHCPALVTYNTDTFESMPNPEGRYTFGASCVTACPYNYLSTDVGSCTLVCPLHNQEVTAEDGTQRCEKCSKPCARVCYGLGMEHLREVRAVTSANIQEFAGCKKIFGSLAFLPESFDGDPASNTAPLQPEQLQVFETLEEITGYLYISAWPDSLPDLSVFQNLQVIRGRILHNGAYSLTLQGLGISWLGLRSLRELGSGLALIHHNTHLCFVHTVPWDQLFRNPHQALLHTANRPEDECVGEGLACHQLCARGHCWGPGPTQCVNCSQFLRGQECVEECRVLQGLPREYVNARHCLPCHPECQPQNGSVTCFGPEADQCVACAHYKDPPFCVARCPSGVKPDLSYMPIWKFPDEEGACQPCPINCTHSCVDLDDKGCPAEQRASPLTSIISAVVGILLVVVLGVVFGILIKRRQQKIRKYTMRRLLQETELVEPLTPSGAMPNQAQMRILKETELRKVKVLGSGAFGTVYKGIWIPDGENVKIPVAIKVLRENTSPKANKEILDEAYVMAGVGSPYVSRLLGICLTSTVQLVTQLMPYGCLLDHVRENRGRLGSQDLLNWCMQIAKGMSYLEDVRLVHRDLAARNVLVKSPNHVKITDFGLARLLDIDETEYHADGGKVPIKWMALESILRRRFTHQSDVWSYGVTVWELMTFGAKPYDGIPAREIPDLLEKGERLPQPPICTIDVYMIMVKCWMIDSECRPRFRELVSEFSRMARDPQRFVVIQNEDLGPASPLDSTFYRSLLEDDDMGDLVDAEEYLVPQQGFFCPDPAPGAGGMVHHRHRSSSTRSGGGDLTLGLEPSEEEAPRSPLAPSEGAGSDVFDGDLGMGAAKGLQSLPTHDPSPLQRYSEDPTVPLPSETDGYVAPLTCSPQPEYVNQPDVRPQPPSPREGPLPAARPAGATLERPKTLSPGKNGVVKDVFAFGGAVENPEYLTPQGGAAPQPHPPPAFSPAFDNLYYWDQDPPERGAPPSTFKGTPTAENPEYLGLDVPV

[3] = reduced viability of SK-BR-3 breast cancer cells – cell-based, 24 h, human, pilot screen (AID 572); settings: SK-BR-3 viability, CellTiter-Glo luminescence, at 10 µM, stronger effect = lower value;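 further: compound exposure lasted between 18 and 24 h rather than exactly 24 h; 100% = carrier-treated control wells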
[4] = HUVEC growth inhibition – cell-based, human, primary screen (AID 575;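 active means viability at or below 30% in both replicate assays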;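 further: 100% = median of untreated cell wells with 0.1% DMSO on each plate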); settings: HUVEC proliferation, CellTiter-Glo luminescence, 72 h; at 10 µM; stronger effect = lower value
Method in brief: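 Assay system: Primary human umbilical vein endothelial cells | Quantity: 1250 cells per well | Medium: Supplemented EBM, 2% fetal bovine serum | Detection: CellTiter-Glo luminescence measuring cellular ATP | Read-out: % viability vs DMSO wells | Plate: Collagen-coated 384-well format | Times: 72 h exposure, 37 °C, 5% CO2, 30 min RT equilibration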

[5] = H69AR cell proliferation blockers – human, duplicate replicates, primary screen (AID 580;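 active means viability at or under a set limit in both replicates, limit being median viability minus 3 SD, cut at about 48% in these data, passing the limit was not always enough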;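 further: 100% = mean luminescence of untreated wells and 0% = no signal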); settings: H69AR lung tumor cells viability, ATP luminescence, 72 h; at 10 µM; stronger effect = lower value
[6] = MRP1 drug-resistance reversers in H69AR cells – cell-based, doxorubicin co-treatment, pilot screen (AID 601;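 active means viability loss from added drug above about 55%, and viability with drug at most 40%, in both replicates, limit read from the data, passing the limit was not always enough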); settings: CellTiter-Glo, 72 h, at 10 µM; for differential viability (reversal): stronger effect = higher value
[7] = yeast transport mutant growth inhibition pilot in 384-well plates, post-Golgi transport modulator project (AID 636; in the data active means inhibition above about 31%); settings: absorbance 615 nm, about 18 h, stronger effect = higher value
[8] = growth suppression of yeast trafficking mutant, preliminary HTS, modulators of trafficking downstream of Golgi apparatus project, 1536-format plate, OD 615 nm (AID 637; in the data active means inhibition above about 30%); settings: yeast transport mutant growth, absorbance 615 nm, 18 h; stronger effect = higher value
[9] = H69AR cells + 2 uM doxorubicin, measured here: viability with 2 uM doxorubicin, stronger effect = lower value
[10] = H69AR cells, compound alone cytotoxicity

Row | SMILES | viability [1] [%] | Her2 level [2] | viability [3] | viability [4] | viability [5] | differential viability (reversal) ([6]; H69AR cells + 2 uM doxorubicin) | viability [6, 9] [%] | viability [6, 10] [%] | inhibition [7] | inhibition [8]
1 | CC(=O)c1ccc2c3c(cccc13)C(=O)N(c1c(C)nn(C)c1C)C2=O | 99 | 108% (inactive) | 99% (inactive) | 112% (inactive) | 104% (inactive) | 0.09% (inactive) | 104 | 104 | 1.07% (inactive) | 1.31% (inactive)
2 | COc1cccc2cc(C(=O)N3CCc4ccccc43)c(=O)oc12 | 92 | 74% (inactive) | 92% (inactive) | 95.2% (inactive) | 94.2% (inactive) | 4.2% (inactive) | 90 | 94.2 | -3.03% (inactive) | 0.63% (inactive)
3 | CCCCOC(=O)CSc1nc2c(cc1C#N)C(=O)CC(C)(C)C2 | 87 | 86% (inactive) | 87% (inactive) | 91.2% (inactive) | 78.8% (inactive) | -10.6% (inactive) | 89.4 | 78.8 | -5.13% (inactive) | -2.73% (inactive)
4 | Cn1cccc1-c1nc2ccc(NC(=O)c3ccco3)cc2[nH]1 | 114 | 93% (inactive) | 114% (inactive) | 120% (inactive) | 77% (inactive) | -4.33% (inactive) | 81.4 | 77 | -2.76% (inactive) | -3.65% (inactive)
5 | COc1cc(C2C(C#N)=C(C)NC3=C2C(=O)CC(C)(C)C3)ccc1O (stereo not given) | 100 | 84% (inactive) | 100% (inactive) | 94.7% (inactive) | 101% (inactive) | 3.54% (inactive) | 97.1 | 101 | -6.13% (inactive) | -7.46% (inactive)
6 | CN1CCN(C(=O)C2(NC(=O)Nc3cccc(F)c3)CCCCC2)CC1 | 81 | 97% (inactive) | 81% (inactive) | 97.4% (inactive) | 93.9% (inactive) | -9.36% (inactive) | 103 | 93.9 | -3.65% (inactive) | -3.02% (inactive)
7 | COc1ccc(CCN2C(=O)CCC2(C)C(=O)NCc2cccnc2)cc1OC (stereo not given) | 106 | 91% (inactive) | 106% (inactive) | 109% (inactive) | 89.2% (inactive) | 1.2% (inactive) | 88 | 89.2 | -2.86% (inactive) | -2.22% (inactive)
8 | COc1ccccc1N1CCN(S(=O)(=O)CC23CCC(CC2=O)C3(C)C)CC1 (stereo not given) | 102 | 94% (inactive) | 102% (inactive) | 76.9% (inactive) | 84.5% (inactive) | 0.875% (inactive) | 83.6 | 84.5 | -0.52% (inactive) | -3.67% (inactive)
9 | O=C(NCc1cccnc1)c1ccc(Cl)c(Cl)c1 | 89 | 75% (inactive) | 89% (inactive) | 95.2% (inactive) | 96.8% (inactive) | 9.16% (inactive) | 87.7 | 96.8 | -1.33% (inactive) | 3.61% (inactive)
10 | O=C(OCc1cccs1)c1ccccc1NS(=O)(=O)c1ccc2c(c1)OCCO2 | 91.5 | 94% (inactive) | 91.5% (inactive) | 121% (inactive) | 102% (inactive) | 15.6% (inactive) | 86.7 | 102 | -3.95% (inactive) | 5.74% (inactive)
11 | COc1ccc(C(=O)N2CCN(C3CCCCC3)CC2)c(OC)c1 | 82.5 | 104% (inactive) | 82.5% (inactive) | 88.3% (inactive) | 95.3% (inactive) | 0.4% (inactive) | 94.9 | 95.3 | -2.53% (inactive) | 11.8% (inactive)
12 | Cc1c(NC(=O)c2ccc(COc3ccc4ccccc4c3)o2)c(=O)n(-c2ccccc2)n1C | 88.5 | 91% (inactive) | 88.5% (inactive) | 91.2% (inactive) | 99% (inactive) | 13.7% (inactive) | 85.3 | 99 | -5.47% (inactive) | -5.9% (inactive)
13 | Cc1ccc(-c2cn3cccnc3n2)cc1NC(=O)c1ccc(Br)o1 | 95.5 | 86.5% (inactive) | 95.5% (inactive) | 97.6% (inactive) | 88.5% (inactive) | 8.45% (inactive) | 80 | 88.5 | -0.39% (inactive) | -7.46% (inactive)
14 | Cc1ccc2c(c1)sc1ncc(NC(=O)c3ccccc3)c(=O)n12 | 88.5 | 87% (inactive) | 88.5% (inactive) | 114% (inactive) | 91.7% (inactive) | 3.43% (inactive) | 88.3 | 91.7 | -0.67% (inactive) | 0.66% (inactive)
15 | CCN(CC)C(=O)C1=C(C)NC(=O)NC1c1c(F)cccc1Cl (stereo not given) | 108 | 108% (inactive) | 108% (inactive) | 96.8% (inactive) | 101% (inactive) | 13.7% (inactive) | 87.2 | 101 | -3.82% (inactive) | 4.92% (inactive)
